Data published in publication PMC2662489 (Biochemical Journal, 2009).
Like-named read-outs stand apart in the source and are kept apart here.

How the values were obtained:
[1] = biological target: T1, MsbA-MIANS (Escherichia coli, UniProt P60752); test: MIANS fluorescence quenching titration of MsbA-MIANS; type: binding; settings: for Concentration-dependent quenching of MIANS fluorescence: titration of MsbA-MIANS with negatively charged drugs
[2] = biological target: T2, MsbA (Escherichia coli, UniProt P60752); test: Modulation of the rate of MsbA labelling by MIANS; type: biochemical
[3] = biological target: T1, MsbA-MIANS; test: Dual sequential titration of MsbA-MIANS fluorescence quenching; type: binding; settings: for Effect of lipid A pre-binding on ligand binding affinity (in words): ATP at 10 °C, daunorubicin and p[NH]ppA at 23 °C; for Binding affinity of drug after prior binding of nucleotide (in words): ATP bound first, results not shown
Procedure, shortened: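 MIANS-labelled MsbA (100 μg/ml) was prepared by labelling with 10 μM MIANS, quenching with DTE and dialysing. It was held in 100 mM Hepes, 50 mM NaCl, 5 mM MgCl2, 0.05% DM, pH 7.5, at 23 °C, or 10 °C for ATP to prevent hydrolysis. […] Data were fitted to a single-site model for Kd and ΔFmax.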

[4] = biological target: T2, MsbA; test: ATPase activity assay; type: biochemical; settings: ATP 0.05-10 mM, 0.05% DM
Procedure, shortened: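 Purified His-tagged MsbA (~100 μg/ml in 0.05% (w/v) DM) assayed colorimetrically for free Pi liberated from ATP across varied ATP levels. Labelled enzyme was first reacted with 10 μM MIANS for 2 h at 23 °C in the dark. Unreacted MIANS was quenched with 1 mM DTE before the ATPase measurement.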

[5] = Kd, 23 °C, MsbA 100 μg/ml in 0.05% DM, single-site fit
[6] = 10 °C, MsbA 100 μg/ml in 0.05% DM, ligand alone
[7] = 10 °C, titrated after daunorubicin
[8] = 23 °C, MsbA 100 μg/ml in 0.05% DM, single-site fit

T2 sequence (P60752 whole entry): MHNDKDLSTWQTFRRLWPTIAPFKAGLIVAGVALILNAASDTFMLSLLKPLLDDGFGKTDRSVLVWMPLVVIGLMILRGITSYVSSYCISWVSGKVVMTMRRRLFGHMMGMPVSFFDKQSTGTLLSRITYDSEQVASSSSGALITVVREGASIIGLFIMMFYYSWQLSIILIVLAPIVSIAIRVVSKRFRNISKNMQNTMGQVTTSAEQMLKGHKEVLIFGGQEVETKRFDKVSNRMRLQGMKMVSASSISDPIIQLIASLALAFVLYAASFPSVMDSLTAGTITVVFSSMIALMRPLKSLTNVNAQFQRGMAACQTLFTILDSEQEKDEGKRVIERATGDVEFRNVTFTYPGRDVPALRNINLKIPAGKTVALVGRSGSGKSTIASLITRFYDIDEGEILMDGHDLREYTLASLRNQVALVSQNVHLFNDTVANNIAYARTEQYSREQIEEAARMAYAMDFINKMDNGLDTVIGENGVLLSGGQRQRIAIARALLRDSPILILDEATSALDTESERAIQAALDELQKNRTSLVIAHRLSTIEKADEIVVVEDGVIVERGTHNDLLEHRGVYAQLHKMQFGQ
T1 sequence (P60752 whole entry): as above

## Nc1ncnc2c1ncn2[C@@H]1O[C@H](CO[P@](=O)(O)O[P@](=O)(O)O[P@@](=O)(O)S)[C@@H](O)[C@H]1O [ATP[S], adenosine 5´-[γ-thio]triphosphate]
[1]; [5]
  Kd: 1.82 ± 0.29 µM

## CC(C)[C@@H]1NC(=O)[C@H](C)OC(=O)[C@@H](C(C)C)NC(=O)[C@@H](C(C)C)OC(=O)[C@H](C(C)C)NC(=O)[C@H](C)OC(=O)[C@@H](C(C)C)NC(=O)[C@@H](C(C)C)OC(=O)[C@H](C(C)C)NC(=O)[C@H](C)OC(=O)[C@@H](C(C)C)NC(=O)[C@@H](C(C)C)OC1=O [Valinomycin]
[1]
  Kd: 0.35 ± 0.04 µM
[2]
  Initial rate of labelling: 66.8±3.4 ms^−1
  Labelling efficiency: 101±3.2%

## CCn1cc(C(=O)O)c(=O)c2cc(F)c(N3CCNCC3)cc21 [norfloxacin]
[1]
  Concentration-dependent quenching of MIANS fluorescence: No concentration-dependent quenching

## Nc1ncnc2c1ncn2[C@@H]1O[C@H](COP(=O)(O)OP(=O)(O)OP(=O)(O)O)[C@@H](O)[C@H]1O [ATP]
[1]; [6]
  Kd: 3050 ± 430 µM
[1]; ATP at 10 °C versus p[NH]ppA at 23 °C
  Kd for ATP binding relative to that of p[NH]ppA: > 7 fold
[3]; [7]
  Kd: 950 ± 230 µM
  Maximal quenching (ΔFmax/F0×100): 5.45±0.41%
[3]; 10 °C, titrated after lipid A
  Kd: 2030 ± 300 µM
  Maximal quenching (ΔFmax/F0×100): 12.0±0.78%
[3]
  Effect of lipid A pre-binding on ligand binding affinity (in words): relatively unaffected
[4]; MIANS-labelled MsbA
  Km: 410 ± 40 µM
[4]; unlabelled MsbA
  Km: 520 ± 40 µM

## COc1ccc(CCN(C)CCCC(C#N)(c2ccc(OC)c(OC)c2)C(C)C)cc1OC (centres unmarked) [Verapamil]
[1]; [5]
  Kd: 1.26 ± 0.09 µM
[2]
  Initial rate of labelling: 71.0±2.6 ms^−1
  Labelling efficiency: 82.2±3.6%

## Nc1ncnc2c1ncn2[C@@H]1O[C@H](COP(=O)(O)OP(=O)(O)O)[C@@H](O)[C@H]1O [ADP]
[1]; [8]
  Kd: 130 ± 60 µM
  Maximal quenching (ΔFmax/F0×100): 8.48±0.4%

## Nc1ncnc2c1ncn2[C@@H]1O[C@H](COP(=O)(O)OP(=O)(O)NP(=O)(O)O)[C@@H](O)[C@H]1O [p[NH]ppA, adenosine 5′-[β,γ-imido]triphosphate]
[1]; [8]
  Kd: 470 ± 30 µM
[3]; 23 °C, titrated after lipid A
  Kd: 650 ± 80 µM
  Maximal quenching (ΔFmax/F0×100): 23.2±1.2%
[3]
  Effect of lipid A pre-binding on ligand binding affinity (in words): relatively unaffected

## O=C(O)c1cn(C2CC2)c2cc(N3CCNCC3)c(F)cc2c1=O [ciprofloxacin]
[1]
  Concentration-dependent quenching of MIANS fluorescence: No concentration-dependent quenching

## Nc1ncnc2c1ncn2[C@@H]1O[C@H](COP(=O)(O)O)[C@@H](O)[C@H]1O [AMP]
[1]; [8]
  Kd: 800 ± 200 µM
  Maximal quenching (ΔFmax/F0×100): 7.84±0.80%

## CC1COc2c(N3CCN(C)CC3)c(F)cc3c(=O)c(C(=O)O)cn1c23 (centres unmarked) [ofloxacin]
[1]
  Concentration-dependent quenching of MIANS fluorescence: No concentration-dependent quenching

## CC[C@]1(O)C[C@@H]2CN(CCc3c([nH]c4ccccc34)[C@@](C(=O)OC)(c3cc4c(cc3OC)N(C)[C@H]3[C@@](O)(C(=O)OC)[C@H](OC(C)=O)[C@]5(CC)C=CCN6CC[C@]43[C@@H]65)C2)C1 [Vinblastine]
[1]; [5]
  Kd: 1.2 ± 0.14 µM
[3]
  Binding affinity of drug after prior binding of nucleotide (in words): reduced
[2]
  Initial rate of labelling: 182±3.4 ms^−1
  Labelling efficiency: 105±4.5%
[2]; listed as vinblastine
  Initial rate of labelling: affected the least

## COc1cccc2c1C(=O)c1c(O)c3c(c(O)c1C2=O)C[C@@](O)(C(C)=O)C[C@@H]3O[C@H]1C[C@H](N)[C@H](O)[C@H](C)O1 [Daunorubicin]
[1]; [8]
  Maximal quenching (ΔFmax/F0×100): highest quenching
[1]; 23 °C, MsbA reconstituted into egg PC proteoliposomes
  Kd: essentially the same
[1]; Kd, 10 °C, MsbA 100 μg/ml in 0.05% DM, ligand alone
  Kd: 2.97 ± 0.23 µM
[1]; [5]
  Kd: 4.6 ± 0.2 µM
[1]; Kd, 23 °C, MsbA reconstituted into egg PC proteoliposomes
  Kd: 4.3 ± 0.79 µM
[3]; 10 °C
  Reduction in binding affinity after pre-binding of lipid A: ~2 fold
[3]
  Effect of lipid A pre-binding on ligand binding affinity (in words): did not affect
  Binding affinity of drug after prior binding of nucleotide (in words): reduced
[3]; Kd, 10 °C, titrated after ATP
  Kd: 9.59 ± 0.39 µM
[3]; Kd, 10 °C, titrated after lipid A
  Kd: 5.03 ± 0.11 µM
[3]; Kd, 23 °C, titrated after lipid A
  Kd: 4.42 ± 0.33 µM
[2]
  Initial rate of labelling: 27.4±2.3 ms^−1
  Labelling efficiency: 87.2±1.3%
[2]; listed as daunorubicin
  Initial rate of labelling: the most

## CC1(C)S[C@@H]2[C@H](NC(=O)[C@H](N)c3ccccc3)C(=O)N2[C@H]1C(=O)O [ampicillin]
[1]
  Concentration-dependent quenching of MIANS fluorescence: No concentration-dependent quenching

## O=c1c(O)c(-c2ccc(O)c(O)c2)oc2cc(O)cc(O)c12 [Quercetin]
[1]; [5]
  Kd: 8.56 ± 0.79 µM
[2]
  Initial rate of labelling: 85.0±3.1 ms^−1
  Labelling efficiency: 78.8±1.0%

## Lipid A
[1]; [6]
  Maximal quenching (ΔFmax/F0×100): 6.02±0.11%
[3]
  Increase of ΔFmax for quenching when daunorubicin was bound first: 2 fold
[3]; 10 °C
  Reduction of binding affinity when ATP was pre-bound: ~8 fold
[3]; 10 °C, titrated after ATP
  Maximal quenching (ΔFmax/F0×100): 17.7±1.0%
[3]; [7]
  Maximal quenching (ΔFmax/F0×100): 7.31±0.50%
[3]; 23 °C
  Reduction of binding affinity when p[NH]ppA was pre-bound: ~3 fold
[3]; 23 °C, titrated after daunorubicin
  Maximal quenching (ΔFmax/F0×100): 15.7±1.4%
[3]; 23 °C, titrated after p[NH]ppA
  Maximal quenching (ΔFmax/F0×100): 10.9±1.2%
[2]; 23 °C, MIANS:MsbA stoichiometry after 2000 s, drug at ~5-fold its Kd (2-40 μM)
  Labelling efficiency: 118±9.2%
